In brackets after ≈: the same amount, converted by molar mass.
What was measured:
B1 bradykinin receptor [1] = target: T1, B1 bradykinin receptor (Macaca fascicularis, UniProt Q3BCU0); assay: Antagonist activity at Cynomolgus monkey bradykinin B1 receptor expressed in CHO cells assessed as calcium transient by FLIPR assay; format: functional, cell-based
T1 sequence (Q3BCU0 whole entry): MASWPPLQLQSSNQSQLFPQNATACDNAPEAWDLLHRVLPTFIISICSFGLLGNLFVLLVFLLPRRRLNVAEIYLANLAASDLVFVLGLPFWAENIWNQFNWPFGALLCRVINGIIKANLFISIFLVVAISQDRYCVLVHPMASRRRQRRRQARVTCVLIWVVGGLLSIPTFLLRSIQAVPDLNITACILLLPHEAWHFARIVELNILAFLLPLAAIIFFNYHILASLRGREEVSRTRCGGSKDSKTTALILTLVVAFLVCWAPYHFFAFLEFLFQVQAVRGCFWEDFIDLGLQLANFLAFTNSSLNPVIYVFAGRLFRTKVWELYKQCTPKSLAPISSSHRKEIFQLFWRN

B1 bradykinin receptor [2] = target: T2, B1 bradykinin receptor (Rattus norvegicus, UniProt P97583); assay: Antagonist activity at rat bradykinin B1 receptor; format: functional
T2 sequence (P97583 whole entry): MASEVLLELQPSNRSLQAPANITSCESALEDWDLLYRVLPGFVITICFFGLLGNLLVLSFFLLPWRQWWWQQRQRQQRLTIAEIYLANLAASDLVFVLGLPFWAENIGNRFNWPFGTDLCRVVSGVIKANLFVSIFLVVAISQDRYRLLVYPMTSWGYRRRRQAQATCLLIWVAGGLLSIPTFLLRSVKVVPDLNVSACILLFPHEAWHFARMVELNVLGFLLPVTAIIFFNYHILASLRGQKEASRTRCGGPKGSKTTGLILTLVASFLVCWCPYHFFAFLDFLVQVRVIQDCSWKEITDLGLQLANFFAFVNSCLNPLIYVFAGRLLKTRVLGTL
Procedure, shortened: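 Rat B1 receptor tested in the same way as the cynomolgus assay: FLIPR Ca2+ transients with inhibition of DAKD-induced fluorescence measured across multiple compound concentrations to derive functional IC50.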

MDCK [3] = assay: Ratio of permeability from basolateral to apical over apical to basolateral side of MDCK cells expressing MDR1; format: ADME, cell-based, Canis lupus familiaris; conditions: dog
Procedure, shortened: (§1)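 MDR1-transfected MDCK cell monolayer. Apparent permeability (Papp) measured in the apical-to-basolateral and basolateral-to-apical directions. The A-to-B Papp is reported as passive permeability, and the efflux ratio is Papp(B→A)/Papp(A→B).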

MDR1 = assay: Passive permeability from apical to basolateral side of MDCK cells expressing MDR1; format: ADME, cell-based, Canis lupus familiaris; conditions: dog; procedure, shortened: as §1
MDCK [4] = assay: Ratio of permeability from basolateral to apical over apical to basolateral side of MDCK cells expressing MDR1 in presence of cyclosporine; format: ADME, cell-based, Canis lupus familiaris; conditions: dog
Procedure, shortened: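 MDR1-transfected MDCK monolayer run with 25 µM cyclosporine as P-gp inhibitor. Efflux ratio is Papp basolateral-to-apical divided by Papp apical-to-basolateral.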

B1 bradykinin receptor [5] = target: T3, B1 bradykinin receptor (Homo sapiens, UniProt P46663); assay: Inhibition of human bradykinin B1 receptor
T3 sequence (P46663 whole entry): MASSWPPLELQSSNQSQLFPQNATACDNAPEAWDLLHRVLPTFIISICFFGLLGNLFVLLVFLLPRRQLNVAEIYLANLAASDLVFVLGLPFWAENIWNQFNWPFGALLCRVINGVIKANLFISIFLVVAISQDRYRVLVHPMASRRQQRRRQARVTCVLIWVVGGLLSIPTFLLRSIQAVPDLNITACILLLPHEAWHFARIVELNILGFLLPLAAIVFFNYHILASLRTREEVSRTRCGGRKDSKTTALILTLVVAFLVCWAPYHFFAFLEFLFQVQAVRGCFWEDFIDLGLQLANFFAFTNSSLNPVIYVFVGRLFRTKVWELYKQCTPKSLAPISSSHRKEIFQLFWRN

[6] = Oral bioavailability in rat at 10 mg/kg; format: ADME, organism-based; conditions: in vivo
[7] = Aqueous solubility at pH 7.4; format: physicochemical
Liver microsomes = assay: Metabolic stability in rat liver microsomes at 1 uM after 10 mins by LC-MS analysis in presence of NADPH; format: ADME, Microsome
Procedure, shortened: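 Pooled male rat liver microsomes at 0.5 mg/ml with compound at 1 µM, 37 °C. Reaction started with NADPH, and aliquots taken at 0 and 10 min. Percent parent remaining is the 10-min/0-min signal ratio, corrected by internal standard recovery.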

Compound | IC50 (B1 bradykinin receptor [1]) [nM] | further results
O=C([C@@H]1CCCN1C(=O)c1nc2ccccc2n1Cc1ccccc1)N1CCN(c2ccncc2)CC1 | > 5000 | –
O=C([C@H]1CCCN1C(=O)c1nc2ccccc2n1Cc1ccccc1)N1CCN(c2ccncc2)CC1 | 4070 | –
CN1CCC2(CC1)CCN(C(=O)CCNC(=O)c1nc3ccccc3n1Cc1ccccc1)CC2 | > 5000 | –
CN1CCC(N2CCN(C(=O)c3nc4ccccc4n3Cc3ccccc3)CC2)CC1 | > 5000 | –
O=C(c1nc2ccccc2n1Cc1ccccc1)N1CCC(C(=O)N2CCN(c3ccncc3)CC2)CC1 | 2310 | –
O=C1NCC2(CCN(C(=O)CCNC(=O)c3nc4ccccc4n3Cc3ccccc3)CC2)O1 | > 5000 | –
CCCN1C(=O)C(NC(=O)Nc2ccc(N3CCN(c4ccncc4)CC3)cc2)N=C(CCc2ccccc2)c2ccccc21 (stereo not given) | – | Ki (B1 bradykinin receptor [5]): 0.59 nM; bioavailability [6]: < 4%; Ki (B1 bradykinin receptor [2]): 0.92 nM
CN(C)C(=O)c1ccc(CN(C)C(=O)CNC(=O)c2nc3ccccc3n2Cc2ccccc2)cc1 | > 5000 | –
CN1CCC(N2CCN(C(=O)[C@H]3CCCN3C(=O)c3nc4ccccc4n3Cc3ccccc3)CC2)CC1 | 3220 | –
CCC(NC(=O)c1nc2ccccc2n1Cc1ccccc1)C(=O)N1CCN(c2ccncc2)CC1 (stereo not given) | > 5000 | –
Cc1c(C(=O)NCCC2CCN(C3CCN(C)CC3)CC2)n[nH]c1NC(=O)c1ccccc1Cl | – | IC50 (B1 bradykinin receptor [5]): 1.8 nM
CN1CCC2(CCN(C(=O)CCNC(=O)c3nc4ccccc4n3Cc3ccccc3)CC2)C1 | 2910 | –
CN(Cc1ccc(-c2nnn[nH]2)cc1)C(=O)CNC(=O)c1nc2ccccc2n1Cc1ccccc1 | > 5000 | –
CC(C)N(CC(=O)N1CCN(c2ccncc2)CC1)C(=O)c1nc2ccccc2n1Cc1ccccc1 | > 5000 | –
O=C(NCC(=O)N1CCN(c2ccncc2)CC1)c1nc2ccccc2n1Cc1ccccc1 | 310 | IC50 (B1 bradykinin receptor [2]): 417 nM
O=C(c1nc2ccccc2n1Cc1ccccc1)N1CCN(c2ccncc2)CC1 | > 5000 | –
CCN(CC(=O)N1CCN(c2ccncc2)CC1)Cc1nc2ccccc2n1Cc1ccccc1 | > 5000 | –
CN(Cc1ccc(C#N)cc1)C(=O)CNC(=O)c1nc2ccccc2n1Cc1ccccc1 | > 5000 | Papp A→B (MDR1): 7 ×10⁻⁶ cm/s; Ratio (MDCK [3]): 3
CN(Cc1ccc(C(N)=O)cc1)C(=O)CNC(=O)c1nc2ccccc2n1Cc1ccccc1 | > 5000 | –
CN1CCC(N2CCN(C(=O)C3CCN(C(=O)c4nc5ccccc5n4Cc4ccccc4)CC3)CC2)CC1 | 4020 | –
CCN(CC(=O)N1CCN(C2CCN(C)CC2)CC1)Cc1nc2ccccc2n1Cc1ccccc1 | > 5000 | –

More lines, main results first:

IC50 (B1 bradykinin receptor [1]) [nM] | Compound | further results
962 | O=C(NCCC(=O)N1CCN(c2ccncc2)CC1)c1nc2ccccc2n1Cc1ccccc1 | –
744 | O=C(CCNC(=O)c1nc2ccccc2n1Cc1ccccc1)Nc1ccc2nc[nH]c2c1 | –
1020 | CN(Cc1ccc(C2=NCCN2)cc1)C(=O)c1nc2ccccc2n1Cc1ccccc1 | –
2 | O=C(CCNC(=O)c1nc2ccccc2n1Cc1ccccc1)Nc1ccc(C2=NCCN2)nc1 | IC50 (B1 bradykinin receptor [2]): 0.8 nM; Ratio (MDCK [3]): 42
330 | CN(Cc1ccc(-c2ncccn2)cc1)C(=O)CNC(=O)c1nc2ccccc2n1Cc1ccccc1 | –
188 | CN(Cc1ccc(C2=NCCN2)cc1)C(=O)C1CCN(C(=O)c2nc3ccccc3n2Cc2ccccc2)CC1 | –
5 | CN(Cc1ccc(C2=NCCN2)cc1)C(=O)CNC(=O)c1nc2ccccc2n1Cc1ccccc1 | Papp A→B (MDR1): 1 ×10⁻⁶ cm/s; IC50 (B1 bradykinin receptor [2]): 155 nM; Ratio (MDCK [4]): 1.5; Ratio (MDCK [3]): 23
686 | CN1CCC(N2CCN(C(=O)CNC(=O)c3nc4ccccc4n3Cc3ccccc3)CC2)CC1 | –
465 | CC(C)N(CC(=O)N1CCN(C2CCN(C)CC2)CC1)C(=O)c1nc2ccccc2n1Cc1ccccc1 | –
1990 | O=C(NCCC(=O)N1CCC2(CCOCC2)CC1)c1nc2ccccc2n1Cc1ccccc1 | –
524 | O=C(CCNC(=O)c1nc2ccccc2n1Cc1ccccc1)Nc1ccc2cn[nH]c2c1 | –
196 | CN(Cc1ccc(CN2CCCCC2)cc1)C(=O)CNC(=O)c1nc2ccccc2n1Cc1ccccc1 | –
1180 | CN(CC(=O)N1CCN(c2ccncc2)CC1)C(=O)c1nc2ccccc2n1Cc1ccccc1 | –
1300 | CCC(NC(=O)c1nc2ccccc2n1Cc1ccccc1)C(=O)N1CCN(C2CCN(C)CC2)CC1 (stereo not given) | –
1170 | CN(Cc1ccc(-c2nccs2)cc1)C(=O)CNC(=O)c1nc2ccccc2n1Cc1ccccc1 | –
718 | Cc1nc(-c2ccc(CN(C)C(=O)CNC(=O)c3nc4ccccc4n3Cc3ccccc3)cc2)no1 | –
2130 | CN(Cc1ccc(-c2cc[nH]n2)cc1)C(=O)CNC(=O)c1nc2ccccc2n1Cc1ccccc1 | –
54 | CN(Cc1ccc(C2=NCCN2)cc1)C(=O)CCNC(=O)c1nc2ccccc2n1Cc1ccccc1 | –
278 | CCN(CC(=O)N1CCN(c2ccncc2)CC1)C(=O)c1nc2ccccc2n1Cc1ccccc1 | –
6 | CCN(CC(=O)N(C)Cc1ccc(C2=NCCN2)cc1)C(=O)c1nc2ccccc2n1Cc1ccccc1 | IC50 (B1 bradykinin receptor [2]): 345 nM
626 | CN(Cc1ccc(-n2ccnc2)cc1)C(=O)CNC(=O)c1nc2ccccc2n1Cc1ccccc1 | –
16 | CCN(CC(=O)N1CCN(C2CCN(C)CC2)CC1)C(=O)c1nc2ccccc2n1Cc1ccccc1 | Papp A→B (MDR1): 0.6 ×10⁻⁶ cm/s; bioavailability [6]: < 5%; IC50 (B1 bradykinin receptor [2]): 15 nM; Ratio (MDCK [3]): 55; solubility [7]: 120 µg/mL (≈ 239 µM); Stability (Liver microsomes): Stable
884 | CN1CCC(N2CCN(C(=O)[C@@H]3CCCN3C(=O)c3nc4ccccc4n3Cc3ccccc3)CC2)CC1 | –
355 | CCCN(CC(=O)N1CCN(c2ccncc2)CC1)C(=O)c1nc2ccccc2n1Cc1ccccc1 | IC50 (B1 bradykinin receptor [2]): 396 nM
14 | CN(Cc1ccc(C2=NCCN2C)cc1)C(=O)CNC(=O)c1nc2ccccc2n1Cc1ccccc1 | –
18 | CCCN(CC(=O)N1CCN(C2CCN(C)CC2)CC1)C(=O)c1nc2ccccc2n1Cc1ccccc1 | IC50 (B1 bradykinin receptor [2]): 23 nM
268 | CN1CCC(N2CCN(C(=O)CN(C)C(=O)c3nc4ccccc4n3Cc3ccccc3)CC2)CC1 | –
407 | CN(Cc1ccc(-c2ccccn2)cc1)C(=O)CNC(=O)c1nc2ccccc2n1Cc1ccccc1 | –
601 | CN1CCC(N2CCN(C(=O)CCNC(=O)c3nc4ccccc4n3Cc3ccccc3)CC2)CC1 | –
